Laboratory results as given in ChEMBL document CHEMBL1142327, “2-Amino-N-pyrimidin-4-ylacetamides as A2A receptor antagonists: 2. Reduction of hERG activity, observed species selectivity, and structure-activity relationships” (J Med Chem, 2008).
The source made the active and inactive calls. The rule behind the calls is not given here.

Legend:
Adenosine receptor A1 = biological target: T1, Adenosine receptor A1 (Homo sapiens, UniProt P30542); experiment: Displacement of [3H]-DPCPX from human adenosine A1 receptor expressed in HEK293 cell membrane; type: cell membranes
T1 sequence (P30542 whole entry): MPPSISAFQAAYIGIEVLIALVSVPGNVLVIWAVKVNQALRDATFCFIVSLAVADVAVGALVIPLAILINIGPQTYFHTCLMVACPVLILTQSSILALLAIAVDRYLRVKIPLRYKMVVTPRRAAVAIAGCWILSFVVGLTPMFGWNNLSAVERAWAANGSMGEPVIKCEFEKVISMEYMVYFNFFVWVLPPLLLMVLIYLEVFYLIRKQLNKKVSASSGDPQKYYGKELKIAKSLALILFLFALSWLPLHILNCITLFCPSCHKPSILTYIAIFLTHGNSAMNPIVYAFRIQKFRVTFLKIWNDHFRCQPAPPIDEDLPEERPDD
Outline: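 Flp-In HEK293 cell line stably expressing the human receptor, crude membranes used at 1–2 µg protein. Pre-incubated 30 min at room temperature with 10 µg/mL adenosine deaminase. Then incubated 90 min with 1.0 nM [3H]-DPCPX and graded competitor in 50 mM Tris-HCl pH 7.4, 1 mM EDTA, 10 mM MgCl2. Nonspecific binding defined with 1 µM DPCPX. Separated by filtration on GF/C, counted by scintillation. Ki from IC50 via Cheng-Prusoff. Mean of at least two runs.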

Adenosine receptor A2a [1] = biological target: Adenosine receptor A2a (Homo sapiens, UniProt P29274); experiment: Displacement of [3H]-ZM 241385 from human adenosine A2A receptor expressed in HEK293 cell membrane; type: cell membranes
Homo sapiens = species on record: Homo sapiens; experiment: Selectivity ratio of Ki for human adenosine A1 receptor to Ki for human adenosine A2A receptor
Outline: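 Stably transfected Flp-In HEK293 membranes with human A1 or A2A receptors (1–2 µg protein) were preincubated 30 min at room temp with adenosine deaminase. They were then incubated 90 min with competitor and 1.0 nM [3H]-DPCPX (A1) or 2.0 nM [3H]-ZM241385 (A2A). Nonspecific binding used 1 µM DPCPX or CGS15943. Filtration and scintillation counting followed. […] Ratio is A1 Ki/A2A Ki.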

Adenosine receptor A2a [2] = biological target: Adenosine receptor A2a (Rattus norvegicus, UniProt P30543); experiment: Displacement of [3H]-ZM 241385 from rat adenosine A2A receptor expressed in CHO cell membrane; type: cell membranes
[3] = biological target: Voltage-gated inwardly rectifying potassium channel KCNH2 (Homo sapiens, UniProt Q12809); experiment: Inhibition of human ERG potassium current expressed in HEK293 cells by patch-clamp technique
Rattus norvegicus = experiment: Effect on haloperidol-induced catalepsy in Wistar rat at 30 mg/kg, po after 2 hrs; type: functional, organism-based; design: dose 30 mg/kg
Outline: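 Male Wistar rats, ∼220 g, habituated 1 week, 24 per experiment. Oral dose of 30 mg/kg in 5% cremophor/sterile water (5 mL/kg) 2 h before testing, haloperidol 1.5 mg/kg ip 1 h before. Bar test: forepaws placed on 8.0 cm bar, three 30 s trials 3 min apart. Descent latency averaged per rat and compared with vehicle, p < 0.05.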

[4] = Drug level in Wistar rat brain at 30 mg/kg, po after 2 hrs; type: ADME, organism-based; design: dose 30 mg/kg, route oral; conditions: read-out: Drug uptake
Outline: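 Male Wistar rats, ∼220 g. Oral dose of 30 mg/kg in 5% cremophor in sterile water (5 mL/kg), with haloperidol 1.5 mg/kg ip 1 h before the bar test. Brain collected 2 h after dosing. Half-brain homogenates centrifuged, supernatant analysed by LC-MS/MS (positive ESI, MRM). Quantified against brain-matrix calibration standards by internal-standard peak-area ratio on a 1/x-weighted linear curve.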

Cytochrome P450 2D6 = Cytochrome P450 2D6 (Homo sapiens, UniProt P10635); experiment: Inhibition of CYP2D6; type: ADME
Cytochrome P450 3A4 = Cytochrome P450 3A4 (Homo sapiens, UniProt P08684); experiment: Inhibition of CYP3A4; type: ADME
Sequence of Cytochrome P450 3A4 (P08684 whole entry): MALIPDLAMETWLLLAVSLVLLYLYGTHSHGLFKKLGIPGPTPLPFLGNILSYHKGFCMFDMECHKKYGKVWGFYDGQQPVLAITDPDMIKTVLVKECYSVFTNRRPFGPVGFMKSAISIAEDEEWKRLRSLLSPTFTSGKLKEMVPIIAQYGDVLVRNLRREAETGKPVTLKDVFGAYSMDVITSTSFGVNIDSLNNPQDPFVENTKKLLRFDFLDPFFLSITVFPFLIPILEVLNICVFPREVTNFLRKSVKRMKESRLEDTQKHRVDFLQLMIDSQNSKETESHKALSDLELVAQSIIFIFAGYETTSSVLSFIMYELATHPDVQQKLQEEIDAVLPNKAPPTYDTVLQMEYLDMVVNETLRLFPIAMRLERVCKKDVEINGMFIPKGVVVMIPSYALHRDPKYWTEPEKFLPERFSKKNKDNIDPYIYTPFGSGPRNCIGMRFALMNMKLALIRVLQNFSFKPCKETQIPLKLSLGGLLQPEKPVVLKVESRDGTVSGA

Sequence of Adenosine receptor A2a (Homo sapiens, UniProt P29274) (P29274 whole entry): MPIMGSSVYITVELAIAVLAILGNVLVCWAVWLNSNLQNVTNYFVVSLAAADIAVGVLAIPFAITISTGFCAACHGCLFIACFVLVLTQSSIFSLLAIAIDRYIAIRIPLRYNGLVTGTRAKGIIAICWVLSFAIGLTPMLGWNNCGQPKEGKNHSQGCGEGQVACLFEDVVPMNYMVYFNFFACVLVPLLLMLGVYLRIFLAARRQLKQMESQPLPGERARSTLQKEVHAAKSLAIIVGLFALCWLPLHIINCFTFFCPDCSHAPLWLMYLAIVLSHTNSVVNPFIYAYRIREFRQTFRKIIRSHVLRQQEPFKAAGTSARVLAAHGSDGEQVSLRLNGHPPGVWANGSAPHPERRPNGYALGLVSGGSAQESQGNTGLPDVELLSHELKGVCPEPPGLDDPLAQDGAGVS
Sequence of Voltage-gated inwardly rectifying potassium channel KCNH2 (Q12809 whole entry): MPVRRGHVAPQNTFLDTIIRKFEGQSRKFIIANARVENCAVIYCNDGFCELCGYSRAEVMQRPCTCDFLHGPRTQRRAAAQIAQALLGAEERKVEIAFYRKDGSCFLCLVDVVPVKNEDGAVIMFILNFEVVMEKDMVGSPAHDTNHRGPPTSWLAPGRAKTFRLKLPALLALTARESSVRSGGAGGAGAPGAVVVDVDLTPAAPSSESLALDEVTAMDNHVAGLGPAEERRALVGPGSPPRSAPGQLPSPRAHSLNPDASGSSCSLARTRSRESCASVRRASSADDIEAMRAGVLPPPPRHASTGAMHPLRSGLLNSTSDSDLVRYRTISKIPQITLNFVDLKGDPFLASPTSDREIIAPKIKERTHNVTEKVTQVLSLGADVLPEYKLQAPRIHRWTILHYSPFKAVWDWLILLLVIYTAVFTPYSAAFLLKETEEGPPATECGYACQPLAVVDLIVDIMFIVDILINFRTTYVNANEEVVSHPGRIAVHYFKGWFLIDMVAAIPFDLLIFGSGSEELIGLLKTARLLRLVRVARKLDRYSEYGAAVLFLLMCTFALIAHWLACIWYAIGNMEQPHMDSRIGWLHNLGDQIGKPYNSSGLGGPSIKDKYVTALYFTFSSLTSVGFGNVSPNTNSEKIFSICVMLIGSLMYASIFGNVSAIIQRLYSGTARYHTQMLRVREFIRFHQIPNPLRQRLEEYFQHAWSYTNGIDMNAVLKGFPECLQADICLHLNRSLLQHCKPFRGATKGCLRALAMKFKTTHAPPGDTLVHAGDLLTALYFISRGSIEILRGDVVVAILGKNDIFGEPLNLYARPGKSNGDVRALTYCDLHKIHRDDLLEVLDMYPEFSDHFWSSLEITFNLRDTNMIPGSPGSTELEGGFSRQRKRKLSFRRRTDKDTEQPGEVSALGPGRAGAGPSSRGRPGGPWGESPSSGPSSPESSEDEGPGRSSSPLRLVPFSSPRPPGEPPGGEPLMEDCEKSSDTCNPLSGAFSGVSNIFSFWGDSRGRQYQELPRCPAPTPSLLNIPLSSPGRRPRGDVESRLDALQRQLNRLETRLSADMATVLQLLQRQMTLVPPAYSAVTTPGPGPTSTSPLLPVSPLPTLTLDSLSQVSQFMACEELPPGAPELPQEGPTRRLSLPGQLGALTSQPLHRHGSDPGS
Sequence of Adenosine receptor A2a (Rattus norvegicus, UniProt P30543) (P30543 whole entry): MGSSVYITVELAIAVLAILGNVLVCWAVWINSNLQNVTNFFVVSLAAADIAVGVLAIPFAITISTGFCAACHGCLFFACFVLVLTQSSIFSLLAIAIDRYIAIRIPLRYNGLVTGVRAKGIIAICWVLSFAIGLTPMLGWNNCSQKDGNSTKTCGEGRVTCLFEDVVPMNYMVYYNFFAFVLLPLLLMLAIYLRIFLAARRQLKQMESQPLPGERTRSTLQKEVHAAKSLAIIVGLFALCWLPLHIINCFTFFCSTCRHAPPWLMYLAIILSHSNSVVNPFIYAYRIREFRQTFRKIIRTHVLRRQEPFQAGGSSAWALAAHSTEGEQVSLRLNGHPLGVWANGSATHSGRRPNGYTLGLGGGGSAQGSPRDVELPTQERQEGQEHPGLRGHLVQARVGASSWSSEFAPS
Sequence of Cytochrome P450 2D6 (P10635 whole entry): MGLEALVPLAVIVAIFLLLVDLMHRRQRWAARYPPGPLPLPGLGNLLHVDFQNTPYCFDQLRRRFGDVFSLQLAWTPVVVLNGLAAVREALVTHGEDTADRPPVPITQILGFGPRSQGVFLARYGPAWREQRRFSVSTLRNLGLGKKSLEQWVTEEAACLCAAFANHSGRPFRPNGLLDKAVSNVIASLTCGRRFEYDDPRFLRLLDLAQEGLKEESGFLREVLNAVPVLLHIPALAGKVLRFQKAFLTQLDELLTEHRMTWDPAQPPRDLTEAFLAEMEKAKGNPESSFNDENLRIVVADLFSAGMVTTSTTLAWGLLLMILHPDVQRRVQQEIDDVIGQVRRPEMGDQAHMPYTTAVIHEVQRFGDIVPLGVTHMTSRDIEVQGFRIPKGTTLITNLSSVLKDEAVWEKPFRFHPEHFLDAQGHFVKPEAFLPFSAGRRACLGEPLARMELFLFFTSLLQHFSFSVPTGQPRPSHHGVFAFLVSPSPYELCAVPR

| SMILES | Ki (Adenosine receptor A1) [nM] | Ki (Adenosine receptor A2a [1]) [nM] | Ratio Ki (Homo sapiens) | Ki (Adenosine receptor A2a [2]) [nM] | Inhibition (Cytochrome P450 2D6) | Inhibition (Cytochrome P450 3A4) | IC50 [3] [nM] | Activity (Rattus norvegicus) | concentration at 2 h [4] [ng/g] |
| --- | --- | --- | --- | --- | --- | --- | --- | --- | --- |
| Cc1cc(C)n(-c2cc(NC(=O)CN3CCCOCC3)nc(-c3ccc(C)o3)n2)n1 | 630 | 6 | 105 | 230 |  |  |  |  |  |
| Cc1cc(C)n(-c2cc(NC(=O)CN3CCCN(C)CC3)nc(-c3ccc(C)o3)n2)n1 | 2100 | 10 | 210 | 46.7 |  |  | 285 |  |  |
| Cc1cc(C)n(-c2cc(NC(=O)CC3CCN(C)CC3)nc(-c3ccc(C)o3)n2)n1 | 1020 | 5.4 |  | 103 |  |  |  |  |  |
| Cc1cc(C)n(-c2cc(NC(=O)CN3CCC[C@@H](CN(C)C)C3)nc(-c3ccc(C)o3)n2)n1 | 71 | 1.5 | 47 | 14 |  |  |  |  |  |
| Cc1cc(C)n(-c2cc(NC(=O)CN3CC[C@H](CN(C)C)C3)nc(-c3ccc(C)o3)n2)n1 | 550 | 11 |  | 34 |  |  |  |  |  |
| Cc1cc(C)n(-c2cc(NC(=O)CCN(C)C)nc(-c3ccc(C)o3)n2)n1 | 210 | 2.1 |  | 43 |  |  |  |  |  |
| Cc1cc(C)n(-c2cc(NC(=O)CN3CCOCC3)nc(-c3ccc(C)o3)n2)n1 | 500 | 5.7 | 88 | 430 |  |  |  |  |  |
| Cc1cc(C)n(-c2cc(NC(=O)CN3CC[C@@H](CN(C)C)C3)nc(-c3ccc(C)o3)n2)n1 | 220 | 2.1 |  | 27.8 |  |  |  |  |  |
| Cc1cc(C)n(-c2cc(NC(=O)CN3CCN(C)CC3)nc(-c3ccc(C)o3)n2)n1 |  |  | 71 | 131 | Not Active | Not Active | 950 |  |  |
| Cc1cc(C)n(-c2cc(NC(=O)CN3CCC[C@H](CN(C)C)C3)nc(-c3ccc(C)o3)n2)n1 | 890 | 10 | 89 | 87 |  |  |  |  |  |
| CCN1CCN(CC(=O)Nc2cc(-n3nc(C)cc3C)nc(-c3ccc(C)o3)n2)CC1 | 1880 | 11 | 171 | 270 |  |  |  |  |  |
| Cc1cc(C)n(-c2cc(NC(=O)CCN3CC[C@H](N(C)C)C3)nc(-c3ccc(C)o3)n2)n1 | 630 | 2.4 | 263 | 41 |  |  | 2280 | Active | 250 |

More lines, main results first:

| Ki (Adenosine receptor A1) [nM] | Ki (Adenosine receptor A2a [1]) [nM] | Ratio Ki (Homo sapiens) | Ki (Adenosine receptor A2a [2]) [nM] | Inhibition (Cytochrome P450 2D6) | Inhibition (Cytochrome P450 3A4) | SMILES | IC50 [3] [nM] | Activity (Rattus norvegicus) | concentration at 2 h [4] [ng/g] |
| --- | --- | --- | --- | --- | --- | --- | --- | --- | --- |
| 270 | 3.8 | 71 |  |  |  | CCN[C@@H]1CCN(CC(=O)Nc2cc(-n3nc(C)cc3C)nc(-c3ccc(C)o3)n2)C1 |  |  |  |
| 262 | 4 | 66 |  |  |  | Cc1cc(C)n(-c2cc(NC(=O)CN3CC[C@@H](N(C)C)C3)nc(-c3ccc(C)o3)n2)n1 |  |  |  |
| 940 | 3.7 | 254 | 160 |  |  | Cc1cc(C)n(-c2cc(NC(=O)CN3CC[C@H](N(C)C)C3)nc(-c3ccc(C)o3)n2)n1 | 600 | Active | 1900 |
| 2300 | 86 | 27 |  |  |  | Cc1cc(C)n(-c2cc(NC(=O)CN3CC[C@H](OC(C)C)C3)nc(-c3ccc(C)o3)n2)n1 |  |  |  |
| 2600 | 4.4 | 591 | 155 |  |  | CCN(CC)[C@H]1CCN(CC(=O)Nc2cc(-n3nc(C)cc3C)nc(-c3ccc(C)o3)n2)C1 |  |  |  |
| 380 | 2.9 | 131 | 25 |  |  | Cc1cc(C)n(-c2cc(NC(=O)CN3CCC(CN(C)C)CC3)nc(-c3ccc(C)o3)n2)n1 | 1670 |  |  |
| 347 | 8.6 | 40 |  |  |  | Cc1cc(C)n(-c2cc(NC(=O)CN3CCCC3)nc(-c3ccc(C)o3)n2)n1 |  |  |  |
| 370 | 2.5 | 148 | 37 |  |  | CCN[C@H]1CCN(CC(=O)Nc2cc(-n3nc(C)cc3C)nc(-c3ccc(C)o3)n2)C1 | 420 |  |  |
| 540 | 3.6 | 150 | 170 |  |  | CC(=O)N1CCN(CC(=O)Nc2cc(-n3nc(C)cc3C)nc(-c3ccc(C)o3)n2)CC1 |  |  |  |
| 1210 | 15 | 81 | 1600 |  |  | COC1CCN(CC(=O)Nc2cc(-n3nc(C)cc3C)nc(-c3ccc(C)o3)n2)CC1 |  |  |  |
